Experimental data of several laboratories.
Protocols differ between the studies behind these lines.
RPS6KA4 C-terminal kinase domain: Ribosomal protein S6 kinase alpha-4, C-terminal kinase domain (RPS6KA4, Homo sapiens, UniProt O75676)
RPS6KA4: Ribosomal protein S6 kinase alpha-4 (RPS6KA4, Homo sapiens, UniProt O75676)

SMILES | target | assay | setting | endpoint | value
Cn1cncc1[C@](O)(COc1ccc(C#N)cc1-c1ccc(OC(F)(F)F)cc1)c1ccc(C#N)cc1 | RPS6KA4 C-terminal kinase domain | cell-free assay, competition with immobilised ligand | 1 µM | remaining binding | 76%
Cn1cc(-c2cccc(N3CCc4c(sc5c4CC(C)(C)C5)C3=O)c2CO)cc(Nc2ccncn2)c1=O | RPS6KA4 | enzyme activity, inhibitor | 1 µM | inhibition | 3%
CC(C)(C)c1cc(C=C(C#N)C#N)cc(Br)c1O | RPS6KA4 | enzyme activity, inhibitor | 0.5 µM | remaining activity | 90.9%
Nc1ncc(-c2nc(N3CCOCC3)nc(N3CCOCC3)n2)c(C(F)F)n1 | RPS6KA4 C-terminal kinase domain | binding, competition with immobilised ligand | 10 µM | remaining binding | 63%
O=c1[nH]c2ccccc2n1C1CCN(Cc2ccc(-c3[nH]c4cc5ncnc5cc4nc3-c3ccccc3)cc2)CC1 | RPS6KA4 | cell-free assay | 0.5 µM | remaining signal | 98.8%
N#CC1(c2ccccn2)CCN(Cc2cc(C(=O)O)c(=O)n3ccccc23)CC1 | RPS6KA4 C-terminal kinase domain | cell-free assay, competition with immobilised ligand | 1 µM | remaining binding | 65%
Cn1cc(-c2cc(F)cc(N3CCn4c(cc5c4CCCC5)C3=O)c2CO)cc(Nc2ccc(N3CCN(C4COC4)CC3)cn2)c1=O | RPS6KA4 | enzyme activity, inhibitor | 0.1 µM | inhibition | 15%
Cc1nn(C)cc1-c1nc2c(N3CCN(Cc4ccc(Cl)cc4)CC3)c(Cl)cnc2[nH]1 | Ribosomal protein S6 kinase alpha-4, N-terminal kinase domain (RPS6KA4, Homo sapiens, UniProt O75676) | binding, competition with immobilised ligand | 1 µM | remaining binding | 62%
